# Published values from different studies.
# Compare with care: the assays were run in different laboratories.
# EGFR G719C: Epidermal growth factor receptor (EGFR, Homo sapiens, UniProt P00533, G719C)
SMILES,target,assay,conditions,quantity,result
O=C(Nc1cccnn1)N1CCN([C@@H]2CCOc3cc(C(F)(F)F)ccc32)CC1,"Melanocortin receptor 3 (MC3R, Homo sapiens, UniProt P41968)",cell-free assay,20 µM,inhibition,13%
Nc1ncc(-c2nc(N3CCOCC3)nc(N3CCOCC3)n2)c(C(F)F)n1,EGFR G719C,"cell-free assay, competition with immobilised ligand",10 µM,remaining binding,56%
CC[C@H](C)[C@H](NC(=O)[C@H](CO)NC(=O)[C@@H](N)CCCCN)C(=O)N[C@H](C(=O)N[C@@H](CC(N)=O)C(=O)N[C@@H](Cc1ccccc1)C(=O)N[C@@H](CCC(=O)O)C(=O)N[C@@H](CCCCN)C(=O)N[C@@H](CC(C)C)C(=O)O)[C@@H](C)CC,"Endoplasmic reticulum aminopeptidase 2 (ERAP2, Homo sapiens, UniProt Q6P179)","enzyme activity, substrate, mass spectrometry",,Km,12.3 µM
COc1ccc(S(=O)(=O)N2CCCCC2)cc1C,"Vasopressin V2 receptor (AVPR2, Homo sapiens, UniProt P30518)","ligand displacement, radioligand",10 µM,inhibition,< 30%
Cn1cc(-c2cc(F)cc(N3CCn4c(cc5c4CCCC5)C3=O)c2CO)cc(Nc2ccc(N3CCN(C4COC4)CC3)cn2)c1=O,"PAS domain-containing serine/threonine-protein kinase (PASK, Homo sapiens, UniProt Q96RG2)","enzyme activity, inhibitor",0.1 µM,inhibition,-1%
COc1ncccc1-c1cnn2ccc(N3CCN(C(=O)OC(C)C)CC3)nc12,"Serine/threonine-protein kinase PRP4 homolog (PRPF4B, Homo sapiens, UniProt Q13523)","binding, competition with immobilised ligand",1 µM,remaining binding,28%
CCN(CC)CCCC[C@H](NC(=O)[C@H](CC(C)C)NC(=O)[C@H](C)NC(=O)[C@H](Cc1ccccc1)NC(=O)c1ccc(C(C)(C)C)cc1)C(=O)N[C@@H](CO)C(=O)OC,"Nucleosome-remodeling factor subunit BPTF (BPTF, Homo sapiens, UniProt Q12830)","thermal stability, DSF",25 µM,ΔTm,0 °C
Cn1cc(-c2cccc(N3CCc4c(sc5c4CC(C)(C)C5)C3=O)c2CO)cc(Nc2ccncn2)c1=O,"Serine/threonine-protein kinase mTOR (MTOR, Homo sapiens, UniProt P42345)","enzyme activity, inhibitor",1 µM,inhibition,-4%
Nc1cccc(-c2nsc(=O)o2)c1,"Proteasome Macropain subunit MB1 (PSMB5, Homo sapiens, UniProt P28074)","enzyme activity, inhibitor",,kinact/KI,7.2 M⁻¹ s⁻¹
Cc1nn(C)cc1-c1nc2c(N3CCN(Cc4ccc(Cl)cc4)CC3)c(Cl)cnc2[nH]1,EGFR G719C,"binding, competition with immobilised ligand",1 µM,remaining binding,86%
C#Cc1n[nH]c2c(-c3cn(C(C)c4ccccn4)c(=O)[nH]c3=O)cc(F)cc12 (centres unmarked),"Epidermal growth factor receptor (EGFR, Homo sapiens, UniProt P00533, L858R/T790M)","enzyme activity, inhibitor",1 µM,inhibition,-1.7%
